Data on six molecules can be found in publication PMC3590845 (Bioorganic & medicinal chemistry, 2012).

Series [1] can be described thus: GSH-activated NO release by chemiluminescence. It counts as physicochemical. Particulars: 4 mM GSH; for NO release on reaction with GSH (in words): chemiluminescence assay; for NO yield (mol)/mol of compound mean (SE): pH 7.4 phosphate buffer, 37 °C. A digest of the protocol:
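Pre-warmed (37 °C) pH 7.4 phosphate buffer with 4 mM GSH was sparged with inert gas until the detector response was steady. Test compound was then injected to start the reaction, and NO release was followed over time. The integrated release curve gave mol NO released per mol compound.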

For series [2], the system named is H1703 cells. Kind of series: In vitro metabolism in cells followed by LC/MS. Particulars: compound 12 at 5 μM for 5, 30 and 60 min. It counts as in vitro ADME, human. Summed up:
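H1703 cells were plated in flasks, incubated overnight at 37 °C, then exposed to test compound. At each time point, cells were scraped into 10 mM HCl and lysed by freeze–thaw, then 5-sulfosalicylic acid was added. After spinning at 8000×g for 10 min, supernatants were run on C18 LC/MS (APCI positive ions, water/acetonitrile/0.1% formic acid gradient). Parent and arylated-GSH ions were tracked as extracted ion chromatograms.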

The test system of series [3] is H1703 cells xenografted in athymic mice. Description: H1703 xenograft in athymic mice. It counts as in vivo. Particulars: 20 μmol/kg ip, five times a week for four weeks. A digest of the protocol:
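H1703 cells (5 × 10^6) were injected s.c. into one flank of 7-week-old female athymic NCr-nu/nu mice. Dosing started once tumors reached 2 × 2 × 2 mm3, typically after four weeks. Test compound was given as Pluronic P123 micelles, and controls received vehicle (2.25% Pluronic P123 in PBS) ip. Body weights were recorded three times weekly.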

For series [4], the system named is H1703 cells. Description: Western blot of stress signaling and apoptosis. It counts as cell-based, human. Particulars: 1 μM. A digest of the protocol:
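After treatment of H1703 cells, lysates were immunoblotted for caspase 3, caspase 7, PARP, phospho-SAPK/JNK, phospho-c-jun and ATF3. PARP was scored as the full-length band versus the 89-kDa cleaved fragment.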
On the technique in general: Immunoblotting shows a protein as a band on a membrane.

Each structure is given as a SMILES string.

`CCOC(=O)N1CCN(/[N+]([O-])=N/Oc2ccc(C#N)cc2[N+](=O)[O-])CC1` [Compound 13]: in series [1], the “NO release on reaction with GSH (in words)” value (“NO release on reaction” below) is recorded as “essentially quantitative amounts of NO” and the “NO yield (mol)/mol of compound mean (SE)” value was 2.02 (0.06) mol/mol of compound.
As to `CCOC(=O)N1CCCN(/[N+]([O-])=N/Oc2ccc([N+](=O)[O-])cc2[N+](=O)[O-])CC1` [Compound 2, reference compound], the “NO yield (mol)/mol of compound mean (SE)” value in series [1] is recorded as 2.00 (0.04) mol/mol of compound.
`CCOC(=O)N1CCN(/[N+]([O-])=N/Oc2ccc([N+](=O)[O-])cc2[N+](=O)[O-])CC1` [JS-K, reference compound]: the “NO yield (mol)/mol of compound mean (SE)” value in series [1] was 1.96 (0.03) mol/mol of compound. The “Decomposition / metabolic turnover in cells” value in series [2] is recorded as “near complete metabolic turnover of JS-K in as few as ten minutes”.
`CCOC(=O)N1CCCN(/[N+]([O-])=N/Oc2ccc(C#N)cc2[N+](=O)[O-])CC1` [Compound 16]: in series [1], the “NO release on reaction” value was “essentially quantitative amounts of NO” and the “NO yield (mol)/mol of compound mean (SE)” value is recorded as 1.96 (0.04) mol/mol of compound.
For `CCOC(=O)N1CCCN(/[N+]([O-])=N/Oc2ccc([N+](=O)[O-])cc2C#N)CC1` [Compound 15], in that order: “essentially quantitative amounts of NO” and 2.01 (0.03) mol/mol of compound.
Consider `CCOC(=O)N1CCN(/[N+]([O-])=N/Oc2ccc([N+](=O)[O-])cc2C#N)CC1` [Compound 12], for which, in series [1], the “NO release on reaction” value is reported as “essentially quantitative amounts of NO” and the “NO yield (mol)/mol of compound mean (SE)” value was 2.04 (0.01) mol/mol of compound. For the same molecule, in series [2], the “Decomposition / metabolic turnover in cells” value is “over 1 h”. The Body weights entry in series [3] was “did not affect body weights”. Besides, in series [4], the ATF3 level entry is given as “upregulated”; the “Apoptosis (cleavage of PARP and caspases 3 and 7)” value was “activated within 4 h”. The “SAPK/JNK stress signaling pathway” value in series [4] (phosphorylation of SAPK/JNK and c-jun after 4 h) is reported as “activated”.
